Assay results as given in ChEMBL document CHEMBL3526048, “In vitro metabolism of rivoglitazone, a novel peroxisome proliferator-activated receptor γ agonist, in rat, monkey, and human liver microsomes and freshly isolated hepatocytes” (Drug Metab Dispos, 2011).

Tests used:
Liver microsome [1] = assay: Drug level in Sprague-Dawley rat liver microsomes treated with [14C]-rivoglitazone at 20 uM after 2 to 4 hrs by radio-HPLC/LC-MS/MS analysis in presence of UDPGA, UDPGA/SAM and NADPH-generating system; assay type: ADME
Cytochrome P450 1A2 [2] = molecular target: T1, Cytochrome P450 1A2 (Homo sapiens, UniProt P05177); assay: Activity of human CYP1A2 expressed in microsomes isolated from baculovirus infected insect cell assessed as enzyme-mediated 3-(4-((6-methoxy-1-methyl-1H-benzo[d]imidazol-2-yl)methoxy)phenyl)-2-(methylsulfonyl)propanamide formation at 20 uM after 2 hrs by radio-HPLC/LC-MS/MS analysis in presence of NADPH-generating system/SAM; assay type: ADME
T1 sequence (P05177 whole entry): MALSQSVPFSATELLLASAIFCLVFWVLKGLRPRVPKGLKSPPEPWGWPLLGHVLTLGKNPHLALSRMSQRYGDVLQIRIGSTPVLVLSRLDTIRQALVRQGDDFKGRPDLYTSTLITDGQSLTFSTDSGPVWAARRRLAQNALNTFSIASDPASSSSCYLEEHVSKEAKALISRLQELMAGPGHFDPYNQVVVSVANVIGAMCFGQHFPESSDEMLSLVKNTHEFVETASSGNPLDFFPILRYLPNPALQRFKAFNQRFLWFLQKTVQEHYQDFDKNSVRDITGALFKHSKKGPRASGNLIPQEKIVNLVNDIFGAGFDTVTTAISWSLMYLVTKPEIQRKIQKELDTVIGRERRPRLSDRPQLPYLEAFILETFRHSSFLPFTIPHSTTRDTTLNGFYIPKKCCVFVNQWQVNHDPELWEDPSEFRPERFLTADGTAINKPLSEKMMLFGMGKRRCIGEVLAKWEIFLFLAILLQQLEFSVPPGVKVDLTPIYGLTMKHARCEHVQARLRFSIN

[3] = Drug metabolism in rat hepatocytes assessed as formation of (2S,3S,4S,5R,6R)-6-((1-carboxy-2-(4-((6-methoxy-1-methyl-1H-benzo[d]imidazol-2-yl)methoxy)phenyl)ethylthio)carbonylamino)-3,4,5-trihydroxytetrahydro-2H-pyran-2-carboxylic acid at 30 uM after 3 hrs by radio-HPLC/LC-MS/MS analysis in presence of UDPGA and UDPGA/SAM; assay type: ADME, cell-based, Hepatocyte
[4] = Drug metabolism in rat hepatocytes assessed as formation of 5-(4-((6-methoxy-1H-benzo[d]imidazol-2-yl)methoxy)benzyl)thiazolidine-2,4-dione at 30 uM after 3 hrs by radio-HPLC/LC-MS/MS analysis in presence of NADPH-generating system and NADPH-generating system/SAM; assay type: ADME, cell-based, Hepatocyte
Liver microsome [5] = assay: Drug metabolism in Sprague-Dawley rat liver microsomes assessed as formation of (2S,3S,4S,5R,6R)-3,4,5-trihydroxy-6-(5-(4-((6-methoxy-1-methyl-1H-benzo[d]imidazol-2-yl)methoxy)benzyl)-2,4-dioxothiazolidin-3-yl)tetrahydro-2H-pyran-2-carboxylic acid at 20 uM after 4 hrs by radio-HPLC/LC-MS/MS analysis in presence of UDPGA and UDPGA/SAM; assay type: ADME
[6] = Drug metabolism in cynomolgus monkey liver microsomes assessed as formation of 2-((4-((2,4-dioxothiazolidin-5-yl)methyl)phenoxy)methyl)-1-methyl-1H-benzo[d]imidazol-6-yl hydrogen sulfate at 20 uM by radio-HPLC/LC-MS/MS analysis; assay type: ADME, Macaca fascicularis
Cytochrome P450 2C19 [7] = molecular target: T2, Cytochrome P450 2C19 (Homo sapiens, UniProt P33261); assay: Activity of human CYP2C19 expressed in microsomes isolated from baculovirus infected insect cell assessed as enzyme-mediated 2-mercapto-3-(4-((6-methoxy-1-methyl-1H-benzo[d]imidazol-2-yl)methoxy)phenyl)propanamide formation at 20 uM after 2 hrs by radio-HPLC/LC-MS/MS analysis in presence of NADPH-generating system and NADPH-generating system/SAM; assay type: ADME
Method in brief: (§1)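 Baculovirus/insect-cell microsomes expressing single human CYPs, 1 mg/ml protein, with 50 mM potassium phosphate (pH 7.4) or 100 mM Tris-HCl (pH 7.5). NADPH-generating system: 2 mM NADP⁺, 20 mM glucose 6-phosphate, 2 units/ml G6PDH, 10 mM MgCl₂. [¹⁴C]rivoglitazone at 20 μM, 2 h at 37°C with shaking. Control used insect-cell control supersomes. Stopped with acetonitrile; supernatant concentrated under nitrogen; metabolites analysed by radio-HPLC, LC-MS and LC-MS/MS.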

[8] = molecular target: T3, UDP-glucuronosyltransferase 2B7 (Homo sapiens, UniProt P16662); assay: Activity of human UGT2B7 expressed in microsomes isolated from baculovirus infected insect cell assessed as enzyme-mediated 3-(4-((6-methoxy-1-methyl-1H-benzo[d]imidazol-2-yl)methoxy)phenyl)-2-(methylsulfinyl)propanamide formation at 20 uM after 4 hrs by radio-HPLC/LC-MS/MS analysis in presence of NADPH-generating system/SAM; assay type: ADME
T3 sequence (P16662 whole entry): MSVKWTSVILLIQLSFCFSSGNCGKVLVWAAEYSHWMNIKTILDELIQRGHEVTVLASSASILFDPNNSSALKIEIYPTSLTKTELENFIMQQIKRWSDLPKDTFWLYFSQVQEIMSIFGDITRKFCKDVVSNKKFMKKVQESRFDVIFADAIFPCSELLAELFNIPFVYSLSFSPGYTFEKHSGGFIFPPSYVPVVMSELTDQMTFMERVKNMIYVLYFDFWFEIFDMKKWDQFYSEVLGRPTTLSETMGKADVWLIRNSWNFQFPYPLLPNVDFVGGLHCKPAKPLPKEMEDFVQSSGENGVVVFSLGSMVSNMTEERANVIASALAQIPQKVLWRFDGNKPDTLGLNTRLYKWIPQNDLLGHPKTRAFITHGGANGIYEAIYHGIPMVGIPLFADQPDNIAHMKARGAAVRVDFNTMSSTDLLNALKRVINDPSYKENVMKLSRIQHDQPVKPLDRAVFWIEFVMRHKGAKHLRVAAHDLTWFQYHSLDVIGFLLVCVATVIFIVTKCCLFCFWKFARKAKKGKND

[9] = Drug metabolism in rat hepatocytes assessed as formation of 3-(4-((6-methoxy-1-methyl-1H-benzo[d]imidazol-2-yl)methoxy)phenyl)-2-(methylsulfinyl)propanamide at 30 uM after 3 hrs by radio-HPLC/LC-MS/MS analysis in presence of NADPH-generating system/SAM; assay type: ADME, cell-based, Hepatocyte
Cytochrome P450 1A2 [10] = molecular target: T1, Cytochrome P450 1A2; assay: Activity of human CYP1A2 expressed in microsomes isolated from baculovirus infected insect cell assessed as enzyme-mediated 2-((4-((2,4-dioxothiazolidin-5-yl)methyl)phenoxy)methyl)-1-methyl-1H-benzo[d]imidazol-6-yl hydrogen sulfate formation at 20 uM after 2 hrs by radio-HPLC/LC-MS/MS analysis; assay type: ADME; method in brief: as §1
Liver microsome [11] = assay: Drug metabolism in Sprague-Dawley rat liver microsomes assessed as formation of 3-(4-((6-methoxy-1-methyl-1H-benzo[d]imidazol-2-yl)methoxy)phenyl)-2-(methylthio)propanamide at 20 uM after 2 hrs by radio-HPLC/LC-MS/MS analysis in presence of NADPH-generating system/SAM; assay type: ADME
Cytochrome P450 2C19 [12] = molecular target: T2, Cytochrome P450 2C19; assay: Activity of human CYP2C19 expressed in microsomes isolated from baculovirus infected insect cell assessed as enzyme-mediated (2S,3S,4S,5R,6R)-3,4,5-trihydroxy-6-(5-(4-((6-methoxy-1-methyl-1H-benzo[d]imidazol-2-yl)methoxy)benzyl)-2,4-dioxothiazolidin-3-yl)tetrahydro-2H-pyran-2-carboxylic acid formation at 20 uM after 2 hrs by radio-HPLC/LC-MS/MS analysis in presence of UDPGA and UDPGA/SAM; assay type: ADME
Cytochrome P450 2C9 = Cytochrome P450 2C9 (Homo sapiens, UniProt P11712); assay: Activity of human CYP2C9 expressed in microsomes isolated from baculovirus infected insect cell assessed as enzyme-mediated 3-(4-((6-methoxy-1-methyl-1H-benzo[d]imidazol-2-yl)methoxy)phenyl)-2-(methylthio)propanoic acid formation at 20 uM after 2 hrs by radio-HPLC/LC-MS/MS analysis in presence of NADPH-generating system/SAM and UDPGA/SAM; assay type: ADME
Cytochrome P450 2C9, sequence (P11712 whole entry): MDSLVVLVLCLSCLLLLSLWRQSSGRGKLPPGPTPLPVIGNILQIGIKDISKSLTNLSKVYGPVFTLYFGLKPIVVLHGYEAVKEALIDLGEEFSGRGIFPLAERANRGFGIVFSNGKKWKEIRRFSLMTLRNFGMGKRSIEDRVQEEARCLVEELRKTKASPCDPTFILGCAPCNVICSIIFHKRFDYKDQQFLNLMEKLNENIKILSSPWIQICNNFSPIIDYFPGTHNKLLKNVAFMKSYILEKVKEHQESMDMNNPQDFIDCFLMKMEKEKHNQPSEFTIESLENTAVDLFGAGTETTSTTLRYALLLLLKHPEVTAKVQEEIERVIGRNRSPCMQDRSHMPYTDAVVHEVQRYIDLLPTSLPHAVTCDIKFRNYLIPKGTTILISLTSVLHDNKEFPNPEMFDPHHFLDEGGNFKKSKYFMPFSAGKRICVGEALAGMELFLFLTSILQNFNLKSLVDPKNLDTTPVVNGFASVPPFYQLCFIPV

T2 sequence (P33261 whole entry): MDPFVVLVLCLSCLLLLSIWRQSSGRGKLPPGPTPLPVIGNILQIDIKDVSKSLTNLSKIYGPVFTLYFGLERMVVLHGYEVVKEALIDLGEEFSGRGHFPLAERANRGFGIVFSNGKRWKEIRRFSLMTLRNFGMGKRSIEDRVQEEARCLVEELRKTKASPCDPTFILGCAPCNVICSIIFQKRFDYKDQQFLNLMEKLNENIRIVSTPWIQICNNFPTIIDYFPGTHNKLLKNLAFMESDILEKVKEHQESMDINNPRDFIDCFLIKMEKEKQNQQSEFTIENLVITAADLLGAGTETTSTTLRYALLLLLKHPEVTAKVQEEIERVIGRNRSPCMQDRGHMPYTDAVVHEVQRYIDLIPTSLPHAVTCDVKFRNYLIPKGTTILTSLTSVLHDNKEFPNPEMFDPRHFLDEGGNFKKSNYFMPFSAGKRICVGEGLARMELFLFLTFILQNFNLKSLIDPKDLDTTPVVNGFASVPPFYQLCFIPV

Which Drug metabolism (Liver microsome [1]) does the source give for `COc1ccc2nc(COc3ccc(CC(S)C(=O)O)cc3)n(C)c2c1` (stereo not drawn) here?
Its Drug metabolism is “metabolite_detected”.

What does the source list for `COc1ccc2nc(COc3ccc(C[14CH]4SC(=O)NC4=O)cc3)n(C)c2c1.Cl` (racemic)?
Drug metabolism (Cytochrome P450 1A2 [2]): metabolite_not_detected; Drug metabolism [3]: metabolite_detected; Drug metabolism [4]: metabolite_detected; Drug metabolism (Liver microsome [5]): metabolite_detected; Drug metabolism [6]: metabolite_not_detected; Drug metabolism (Cytochrome P450 2C19 [7]): metabolite_detected; Drug metabolism [8]: metabolite_not_detected; Drug metabolism [9]: metabolite_detected; Drug metabolism (Cytochrome P450 1A2 [10]): metabolite_not_detected; Drug metabolism (Liver microsome [11]): metabolite_detected; Drug metabolism (Cytochrome P450 2C19 [12]): metabolite_not_detected; Drug metabolism (Cytochrome P450 2C9): metabolite_not_detected
